The source of these data is the array DNA melting data of Ke et al. (doi:10.1101/2024.01.08.574731).

Data set [1] is described as follows: folding enthalpy; higher = less favourable; fluorescence melt of hairpins on a sequencing array, two-state fit. The settings on record: sodium 0.088 M. In short, it runs like this:
(§1)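 Melting temperature and folding enthalpy were derived from bootstrapped two-state fits. The fitted temperatures were raised by 9.35 °C to agree with UV melts, and four replicates were combined by inverse variance. The underlying data were Cy3 fluorescence images of library hairpins, with annealed Cy3 and quencher oligos, on a sequenced MiSeq flow cell in 50 mM Na-HEPES pH 8.0, 25 mM NaCl, taken in 2.5 °C steps up to 60 °C, normalised to pre-quench Cy3 and to control constructs.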

A short description of data set [2]: melting temperature; fluorescence melt of hairpins on a sequencing array, two-state fit, raised by 9.35 °C to match UV melts. The settings on record: sodium 0.088 M. A digest of the protocol:
as §1

With GCGCGTCCGAAAGGACGC (((..(((....)))))), the folding enthalpy in data set [1] is -5.6 kcal/mol. In addition, the Tm in data set [2] turned out to be 67.3 °C.
The matching figures for GTGGAAGCGAAAGCTCAC (((..(((....)))))): -18.8 kcal/mol and 44.3 °C.
In the case of GTCAGTGGAAACACTAAC ((.((((....)))).)), the folding enthalpy in data set [1] was -17.4 kcal/mol. In addition, in data set [2], the Tm was found to be 30.9 °C.
In the same order, the values of GATCACTTGAGTGATC ((((((....)))))) are -42.4 kcal/mol and 56.1 °C.
In the same order, the values of GGACTTCGAAAGAATCC (((.(((....)))))) are -21.7 kcal/mol and 35.2 °C.
In the same order, the values of ATGCAGAAATGCAT (((((....))))) are -24.1 kcal/mol and 46.2 °C.
On to GATGTTACGAAAGTAATC (((..(((....)))))), for which, in data set [1], the folding enthalpy was -13.5 kcal/mol. The Tm in data set [2] was 26.9 °C.
The matching figures for GGGCTACCGAAAGGTCCC (((..(((....)))))): -18.8 kcal/mol and 39.4 °C.
In the same order, the values of GCGCACGAAAGTGTACGC ((((((....)))..))) are -23.8 kcal/mol and 53.5 °C.
In the same order, the values of GTCTTCCGAAAGGACGAC (((.(((....))).))) are -40.7 kcal/mol and 48.6 °C.
Take GATCAGAACCTGATC ((((((...)))))): the folding enthalpy in data set [1] was -36.2 kcal/mol. For the same sequence, the Tm in data set [2] came to 46.7 °C.
The matching figures for CGCTGCGGAAACGCTGCG (((.(((....))).))): -30.7 kcal/mol and 69.2 °C.
The matching figures for GGACTACGAAAGTACTCC (((.(((....))).))): -13.3 kcal/mol and 34.9 °C.
The matching figures for GATCTGCTTGCAGATC ((((((....)))))): -40.1 kcal/mol and 67.3 °C.
Regarding GATCGTGCCAACGATC ((((((....)))))), the folding enthalpy in data set [1] is -29.7 kcal/mol. For the same sequence, the Tm in data set [2] was 66.6 °C.
In the same order, the values of GCTCCCGAAAGGGCCAGC ((((((....)))..))) are -11.7 kcal/mol and 34.8 °C.
In the same order, the values of GATATGGGAAACTATATC (((((.(....).))))) are -23.2 kcal/mol and 33.8 °C.
On to GGATTCGAAAGAATCC ((((((....)))))), for which, in data set [1], the folding enthalpy is -37.9 kcal/mol. The Tm in data set [2] came out at 62.9 °C.
In the same order, the values of GGTCTCGCGAAAGCGACC (((..(((....)))))) are -9.72 kcal/mol and 33.2 °C.
The matching figures for GATCAATATCTTGATC ((((((....)))))): -30.6 kcal/mol and 42.6 °C.
In the same order, the values of GTCTTAGGAAACTAAGGC (.(((((....))))).) are -25.9 kcal/mol and 42.9 °C.
CGGCCGGAAACGGTGCCG ((((((....)))..))): in data set [1], the folding enthalpy is -35.8 kcal/mol. The Tm in data set [2] came out at 51.9 °C.
The matching figures for GGAATCCCGAAAGGGTCC (((..(((....)))))): -13.2 kcal/mol and 33 °C.
In the same order, the values of GTAGTAGGAAACCACTAC (((((.(....).))))) are -28.9 kcal/mol and 35 °C.
As to GCGTCTCGAAAGAGCCGC (((.(((....))).))), the folding enthalpy in data set [1] is -42.6 kcal/mol. Also, the Tm in data set [2] came out at 56.5 °C.
In the same order, the values of GATCTTGTAAAGATC ((((((...)))))) are -43.5 kcal/mol and 53.8 °C.
Consider GCTTGTGGAAACATGAGC (((..((....))..))), for which, in data set [1], the folding enthalpy is -29.4 kcal/mol. The Tm in data set [2] was found to be 37.7 °C.
In the same order, the values of GGACGGGGAAACCTGTCC ((((.((....)).)))) are -44.5 kcal/mol and 56.8 °C.
The matching figures for GCAGCGCCGAAAGGCTGC (((..(((....)))))): -14.7 kcal/mol and 53.9 °C.
In the same order, the values of GCCCCGCGAAAGCCTGGC (((..((....))..))) are -17 kcal/mol and 39.5 °C.
In the case of GCTCTCGAAAGAGTGAGC ((((((....)))..))), the folding enthalpy in data set [1] is -26 kcal/mol. In addition, the Tm in data set [2] came out at 41.6 °C.
The matching figures for GTCATAGGAAACTATGGC (.(((((....))))).): -29.1 kcal/mol and 44.6 °C.
In the same order, the values of GCAGGTGGAAACGCCTGC (((((.(....).))))) are -46.6 kcal/mol and 61.8 °C.
Turning to GGCCCTCGAAAGAGCGCC (((.(((....))).))), in data set [1], the folding enthalpy was -35.2 kcal/mol. In data set [2], the Tm came to 51.6 °C.
The matching figures for GTGCCAGAAATGGCAC ((((((....)))))): -36.7 kcal/mol and 67.8 °C.
With GACAGCGAAAGCTAGTC ((((((....))).))), the folding enthalpy in data set [1] is -22.6 kcal/mol. The Tm in data set [2] came out at 51.2 °C.
The matching figures for GACGGACGAAAGTCTGTC (((.(((....))).))): -35.3 kcal/mol and 60.5 °C.
